Measured values from different studies.
Compare with care: the assays were run in different laboratories.
Target: Proto-oncogene tyrosine-protein kinase ROS (ROS1, Homo sapiens, UniProt P08922)

With `O=C(NCC1CCOCC1)c1n[nH]cc1NC(=O)c1c(F)cccc1F` the remaining binding was 100% (binding, competition with immobilised ligand; 1 µM).
For `Cc1cnc(Nc2ccc(C(=O)N3CCC(N4CCCC4)CC3)cc2)nc1-c1cc2ccccc2s1`, the remaining binding was 31% (binding, competition with immobilised ligand; 1 µM).
The remaining binding of `CN(C)c1nccc(-c2cnc3ncccn23)n1` is reported as 71% (binding; 1 µM).
`COc1cnc(Nc2cccc(S(N)(=O)=O)c2)nc1N1CCN(c2ccccc2)C(=O)C1` has a remaining binding of 100% (binding, competition with immobilised ligand; 1 µM).
The remaining binding of `C[C@H]1CCN(c2nccc(-c3cnn4ncccc34)n2)C1` is reported as 91% (binding; 1 µM).
With `CO[C@H]1CC[C@H](CNc2ccc(S(=O)(=O)NC(=O)c3ccc(N4CCN(CC5=C(c6ccc(Cl)cc6)CC(C)(C)CC5)CC4)cc3Oc3cnc4[nH]ccc4c3)cc2[N+](=O)[O-])CC1` the remaining binding was 72% (cell-free assay, competition with immobilised ligand; 1 µM).
`c1cnn2ncc(-c3ccnc(N4CCC45COC5)n3)c2c1` has a remaining binding of 100% (binding; 1 µM).
With `O=C(NCCCC1CCCCC1)c1ccc(CNC(=O)c2cnn(-c3ccccc3)c2C(F)(F)F)cc1` the remaining binding was 100% (cell-free assay, competition with immobilised ligand; 0.1 µM).
With `O=C(NCCCN1CCOCC1)c1ccc(Nc2nccc(-c3cc4ccccc4s3)n2)cc1` the remaining binding was 53% (binding, competition with immobilised ligand; 1 µM).
`CN(c1nccc(-c2cnn3ncccc23)n1)C1CC1` has a remaining binding of 100% (binding; 1 µM).
With `CC1=C(C#N)[C@@H](c2ccc3[nH]nc(C)c3c2)C(C#N)=C(c2ccc(Cl)cc2)N1` the remaining binding was 100% (cell-free assay, competition with immobilised ligand; 1 µM).
For `CN(C)c1nccc(-c2cnn3ncccc23)n1`, the remaining binding was 100% (binding; 1 µM).
`COc1ncc2cc3ccccc3nc2c1C#N` gave a remaining binding of 91% (cell-free assay, competition with immobilised ligand; 5 µM).
The remaining binding of `FC(F)(F)Oc1cccc(-c2cnc3ccc(-c4ccncc4)nn23)c1` is reported as 81% (binding, competition with immobilised ligand; 5 µM).
For `CN(C)CC#Cc1ccc(OCCCc2sc(N3CCc4cccc(C(=O)Nc5nc6ccccc6s5)c4C3)nc2C(=O)O)c(F)c1`, the remaining binding was 93% (cell-free assay, competition with immobilised ligand; 1 µM).
The remaining binding of `N[C@@H]1CCN(c2nccc(-c3cnn4ncccc34)n2)C1` is reported as 72% (binding; 1 µM).
`N#CC1(c2ccccn2)CCN(Cc2cc(C(=O)N3CCCC3)c(=O)n3ccccc23)CC1` has a remaining binding of 97% (cell-free assay, competition with immobilised ligand; 1 µM).
For `C[C@@H](c1ccc(-n2cnc3c(N)ncnc32)cc1)N1CCc2nn(C)c(Cc3ccccc3)c2C1=O`, the remaining binding was 100% (binding, competition with immobilised ligand; 0.1 µM).
With `O=C(Nc1cccnn1)N1CC(C/C=C/c2cncc(Oc3ccc(C(F)(F)F)cn3)n2)C1` the remaining binding was 100% (cell-free assay, competition with immobilised ligand; 1 µM).
`O=C(NCCCN1CCOCC1)c1ccc(Nc2ncc(Cl)c(-c3ccc(Cl)s3)n2)cc1` gave a remaining binding of 47% (binding, competition with immobilised ligand; 1 µM).
For `O=S(=O)(NC1CCC(c2cc(F)ccc2F)(S(=O)(=O)c2ccc(Cl)cc2)CC1)C(F)(F)F` (stereo not shown), the remaining binding was 100% (cell-free assay, competition with immobilised ligand; 1 µM).
`COc1ccnn2ncc(-c3ccnc(N(C)C)n3)c12` has a remaining binding of 100% (binding; 1 µM).
